# Data taken from ChEMBL document CHEMBL1132644, “Substituted isoquinolines and quinazolines as potential antiinflammatory agents. Synthesis and biological evaluation of inhibitors of tumor necrosis factor alpha” (J Med Chem, 1999).
# Legend:
# Tumor necrosis factor = Tumor necrosis factor (Homo sapiens, UniProt P01375); test: The compound was tested in vitro for inhibitory activity against Tumor necrosis factor alpha from human PMBC cell line by ELISA test.; format: functional, cell-based
# In short: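 PBMC isolated from heparinized normal human blood by Ficoll-Histopaque, cultured in RPMI 1640 with 20% autologous plasma and L-glutamine. Compounds were added at 2× in an equal volume, 60 min preincubation, then LPS stimulation. Supernatant was taken 18 h later. TNFα sandwich ELISA (2 µg/mL mouse anti-human capture, BSA block, 2 h at 37 °C), standard curve. IC50 is the µM concentration giving 50% inhibition versus control; a subset was run in ≥3 separate experiments.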
# Jurkat = test: Cell toxicity against jurkat cells determined using MTT assay; format: functional, cell-based; conditions: Homo sapiens
# In short: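 Jurkat cells, MTT (3-[4,5-dimethylthiazol-2-yl]-2,5-diphenyltetrazolium bromide) read-out. The value is the µM concentration that inhibited growth by 50% of control.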
# Sequence of Tumor necrosis factor (P01375 whole entry): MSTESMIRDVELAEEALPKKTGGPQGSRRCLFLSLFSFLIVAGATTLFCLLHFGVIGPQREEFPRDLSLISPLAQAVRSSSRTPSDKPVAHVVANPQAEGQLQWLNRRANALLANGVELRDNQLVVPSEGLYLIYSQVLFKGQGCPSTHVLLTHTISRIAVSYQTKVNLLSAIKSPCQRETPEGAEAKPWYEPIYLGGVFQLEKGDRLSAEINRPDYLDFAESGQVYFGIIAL
smiles,measurement,setting,value
COc1cc2ccnc(Nc3ccccc3)c2cc1OC,IC50,Tumor necrosis factor,> 100 µM
CCOC(=O)CCCn1cc([N+](=O)[O-])c2cc(OC)c(OC)cc2c1=O,IC50,Tumor necrosis factor,35 µM
CCOC(=O)CCCn1cc(N)c2cc(OC)c(OC)cc2c1=O,IC50,Tumor necrosis factor,37 µM
CCOC(=O)CCCn1cnc2ccccc2c1=O,IC50,Tumor necrosis factor,> 25 µM
CCOC(=O)CCCOc1nc(Nc2ccccc2)nc2cc(OC)c(OC)cc12,IC50,Tumor necrosis factor,> 25 µM
CCOC(=O)CCCN1CNc2cc(N)ccc2C1=O,IC50,Jurkat,> 50 µM
same,IC50,Tumor necrosis factor,5 µM
CCOC(=O)CCCn1ccc2cc(O)c(O)cc2c1=O,IC50,Jurkat,47 µM
same,IC50,Tumor necrosis factor,2 µM
CCOC(=O)CCCn1cnc2cc(OC)c(OC)c(Cl)c2c1=O,IC50,Jurkat,89 µM
same,IC50,Tumor necrosis factor,22 µM
CNC(=O)CCCn1ccc2cc(OC)c(OC)cc2c1=O,IC50,Tumor necrosis factor,> 100 µM
CCOC(=O)CCCn1c(Cl)nc2cc(OC)c(OC)cc2c1=O,IC50,Tumor necrosis factor,48 µM
CCOC(=O)CCCn1cc(F)c2c(F)c(OC)c(OC)cc2c1=O,IC50,Tumor necrosis factor,> 100 µM
CCOC(=O)CCCOc1nc(N(C)C)nc2cc(OC)c(OC)cc12,IC50,Tumor necrosis factor,> 25 µM
COc1cc2ccnc(Nc3cccc(Br)c3)c2cc1OC,IC50,Tumor necrosis factor,37 µM
CCOC(=O)CCCn1cnc2cc(OC)c(OC)c(N)c2c1=O [listing 1 of 2 here],IC50,Jurkat,> 100 µM
same,IC50,Tumor necrosis factor,20 µM
CCOC(=O)CCCn1cc(Br)c2cc(O)c(O)cc2c1=O,IC50,Jurkat,11 µM
same,IC50,Tumor necrosis factor,1 µM
CCOC(=O)CCCn1cc(C#N)c2cc(OC)c(OC)cc2c1=O,IC50,Jurkat,10 µM
same,IC50,Tumor necrosis factor,5 µM
CNC(=O)CCCn1cc(Br)c2cc(OC)c(OC)cc2c1=O,IC50,Tumor necrosis factor,> 100 µM
CCOC(=O)CCCn1c(Nc2ccccc2)nc2cc(OC)c(OC)cc2c1=O,IC50,Tumor necrosis factor,> 25 µM
CCOC(=O)CCCn1ccc2ccccc2c1=O,IC50,Jurkat,> 50 µM
same,IC50,Tumor necrosis factor,5 µM
COc1cc2ccn(CCCC(=O)OCCN3CCOCC3)c(=O)c2cc1OC,IC50,Jurkat,> 100 µM
same,IC50,Tumor necrosis factor,10 µM
CCOC(=O)CCCn1cc(Br)c2cc(OC)c(OC)cc2c1=O,IC50,Tumor necrosis factor,51 µM
CCCn1c(=O)n(CCCC(=O)OCC)c(=O)c2nccnc21,IC50,Jurkat,> 25 µM
same,IC50,Tumor necrosis factor,3 µM
CCOC(=O)CCCn1cnc2ccc(Cl)cc2c1=O,IC50,Tumor necrosis factor,> 25 µM
CCOC(=O)CCCn1cnc2cc(F)c(F)cc2c1=O,IC50,Tumor necrosis factor,> 25 µM
CCOC(=O)CCCn1cnc2cc(OC)c(OC)c(N=[N+]=[N-])c2c1=O,IC50,Tumor necrosis factor,> 25 µM
CCOC(=O)CCn1cnc2cc(OC)c(OC)cc2c1=O,IC50,Jurkat,> 25 µM
same,IC50,Tumor necrosis factor,9 µM
CCOC(=O)CCCn1cnc2ccc(Br)cc2c1=O,IC50,Tumor necrosis factor,> 25 µM
CCOC(=O)CCn1ccc2cc(OC)c(OC)cc2c1=O,IC50,Tumor necrosis factor,50 µM
CCOC(=O)CCCn1cnc2ccc([N+](=O)[O-])cc2c1=O,IC50,Tumor necrosis factor,> 25 µM
COc1cc2ccnc(NCCO)c2cc1OC,IC50,Tumor necrosis factor,55 µM
CCOC(=O)CCCN1CNc2ccc(N)cc2C1=O,IC50,Jurkat,> 100 µM
same,IC50,Tumor necrosis factor,10 µM
CCOC(=O)CCCn1ccc2cc(OC(C)=O)c(OC(C)=O)cc2c1=O,IC50,Jurkat,40 µM
CCOC(=O)CCCn1c(Nc2ccc(N=[N+]=[N-])cc2)nc2cc(OC)c(OC)cc2c1=O,IC50,Tumor necrosis factor,> 50 µM
CCOC(=O)CCCn1cc(CN)c2cc(OC)c(OC)cc2c1=O,IC50,Jurkat,7 µM
same,IC50,Tumor necrosis factor,13 µM
CCOC(=O)CCCn1cnc2cc(Cl)ccc2c1=O,IC50,Tumor necrosis factor,> 25 µM
COc1cc2ccnc(Nc3cccc(Cl)c3)c2cc1OC,IC50,Tumor necrosis factor,33 µM
CCOC(=O)CCCn1cnc2cc(F)ccc2c1=O,IC50,Tumor necrosis factor,> 25 µM
CCOC(=O)CCCn1cnc2cc(OC)c(OC)c(NC(C)=O)c2c1=O,IC50,Tumor necrosis factor,> 100 µM
CCOC(=O)CCCn1ccc2cc(OC)c(OC)cc2c1=O,IC50,Jurkat,> 50 µM
same,IC50,Tumor necrosis factor,5 µM
CCOC(=O)CCCn1cc(F)c2cc(OC)c(OC)cc2c1=O,IC50,Tumor necrosis factor,20 µM
CCOC(=O)CCCn1cc(C(C)=O)c2cc(OC)c(OC)cc2c1=O,IC50,Jurkat,47 µM
same,IC50,Tumor necrosis factor,15 µM
CCOC(=O)CCCn1c(N=[N+]=[N-])nc2cc(OC)c(OC)cc2c1=O,IC50,Jurkat,> 25 µM
same,IC50,Tumor necrosis factor,14 µM
CCOC(=O)CCCn1cnc2ccc(F)cc2c1=O,IC50,Tumor necrosis factor,> 25 µM
CCOC(=O)CCCn1ccc2cc(OC(=O)OCC)c(OC(=O)OCC)cc2c1=O,IC50,Jurkat,40 µM
same,IC50,Tumor necrosis factor,11 µM
CCOC(=O)CCCOc1nc(Nc2ccc(Br)cc2)nc2cc(OC)c(OC)cc12,IC50,Tumor necrosis factor,> 25 µM
CCOC(=O)CCCn1cnc2cc(O)c(O)cc2c1=O,IC50,Tumor necrosis factor,48 µM
CCOC(=O)CCCCn1cnc2cc(OC)c(OC)cc2c1=O,IC50,Jurkat,8 µM
same,IC50,Tumor necrosis factor,6 µM
CCOC(=O)CCCn1cnc2ccc(N)cc2c1=O,IC50,Jurkat,> 50 µM
same,IC50,Tumor necrosis factor,4 µM
CCOC(=O)CCCn1cnc2cc(OC)c(OC)c(N)c2c1=O [listing 2 of 2 here],IC50,Tumor necrosis factor,15 µM
CCOC(=O)CCCn1cnc2cccc(Cl)c2c1=O,IC50,Tumor necrosis factor,> 25 µM
CCOC(=O)CCCCn1ccc2cc(OC)c(OC)cc2c1=O,IC50,Jurkat,22 µM
same,IC50,Tumor necrosis factor,21 µM
CCOC(=O)CCCn1c(Nc2ccc(Br)cc2)nc2cc(OC)c(OC)cc2c1=O,IC50,Tumor necrosis factor,> 50 µM
CCOC(=O)CCCn1cnc2cc(N)ccc2c1=O,IC50,Jurkat,13 µM
same,IC50,Tumor necrosis factor,9 µM
CCOC(=O)CCCn1cnc2cc([N+](=O)[O-])ccc2c1=O,IC50,Tumor necrosis factor,> 25 µM
CCOC(=O)CCCOc1nc(Cl)nc2cc(OC)c(OC)cc12,IC50,Tumor necrosis factor,68 µM
CCOC(=O)CCCn1c(N)nc2cc(OC)c(OC)cc2c1=O,IC50,Tumor necrosis factor,> 25 µM
CCOC(=O)CCCn1cnc2cc(OC)c(OC)cc2c1=O,IC50,Jurkat,3 µM
same,IC50,Tumor necrosis factor,3 µM
COc1cc2ccn(CCCC(=O)O)c(=O)c2cc1OC,IC50,Tumor necrosis factor,> 100 µM
CCOC(=O)CCCn1cnc2cc(OC)c(OC)c([N+](=O)[O-])c2c1=O,IC50,Jurkat,> 25 µM
same,IC50,Tumor necrosis factor,11 µM
COc1cc2ccnc(Nc3ccc(Br)cc3)c2cc1OC,IC50,Tumor necrosis factor,38 µM
COc1cc2ccnc(Nc3ccc(Cl)cc3)c2cc1OC,IC50,Tumor necrosis factor,35 µM
